PRMT1 inh: blocks human protein arginine methyltransferase 1. inhibition, % at 2.79 µM. actives 1.3% (n = 370,000). AID 652257. recombinant PRMT1, activity-based probe fluorescence polarization;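 active = inhibition above about 21% made by adding two undisclosed values, limit read from the data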
Target sequence (Q99873 whole entry, looked up): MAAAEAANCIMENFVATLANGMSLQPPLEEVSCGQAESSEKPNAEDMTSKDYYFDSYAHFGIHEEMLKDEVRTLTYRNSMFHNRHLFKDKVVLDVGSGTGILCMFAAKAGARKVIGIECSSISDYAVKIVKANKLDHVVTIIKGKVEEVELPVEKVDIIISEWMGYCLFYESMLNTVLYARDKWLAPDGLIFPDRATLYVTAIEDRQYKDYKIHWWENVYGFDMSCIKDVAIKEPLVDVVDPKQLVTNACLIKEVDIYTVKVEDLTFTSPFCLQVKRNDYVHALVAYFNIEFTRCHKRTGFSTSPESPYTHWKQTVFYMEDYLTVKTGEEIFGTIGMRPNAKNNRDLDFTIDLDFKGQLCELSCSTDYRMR
TDP2 inh: blocks human TDP2 phosphodiesterase activity | O95551 | recombinant TDP2, T5PNP hydrolysis, p-nitrophenol absorbance 415 nm | inhibition, % at 12.8 µM | actives 0.34% (n = 370,000);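 active = inhibition above the mean of all tested compounds plus 3 SD, set per campaign, cut at about 25% in these data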
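Test system: Human TDP2 enzyme | Reagent: 5 mM T5PNP | Compound dosing: 12.8 µM single point, 1% DMSO | Incubation: Enzyme reaction with compound for 2 h at 37 °C | Technique: p-Nitrophenol epi absorbance | Read-out: % inhibition relative to enzyme-containing and enzyme-free wells | Benchmarks: High control without enzyme, low control DMSO plus TDP2 | Replicates: Singlicate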
eLon inh: E. coli protease La inhibition; actives 0.42% (n = 360,000); purified E. coli Lon protease, fluorescence polarization; AID 602123; inhibition, % at 7.94 µM; P0A9M0; in the data active = inhibition above about 13%, passing the limit was not always enough
PAD4 FP inh: blocks human protein arginine deiminase 4; recombinant PAD4, RCA probe fluorescence polarization; inhibition, % at 6.36 µM; actives 0.41% (n = 330,000);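 active = percent inhibition above a cutoff equal to the mean of all tested compounds plus 3 SD, cut at about 15% in these data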
GSTO1 inh: blocks human GSTO1 in RBBP9 counter-screen; P78417; recombinant GSTO1, activity-based probe fluorescence polarization; inhibition, % at 5.96 µM; actives 1.1% (n = 300,000);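 active = inhibition above the campaign mean inhibition plus 3 SD, cut at about 35% in these data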
Target sequence (P78417 whole entry, looked up): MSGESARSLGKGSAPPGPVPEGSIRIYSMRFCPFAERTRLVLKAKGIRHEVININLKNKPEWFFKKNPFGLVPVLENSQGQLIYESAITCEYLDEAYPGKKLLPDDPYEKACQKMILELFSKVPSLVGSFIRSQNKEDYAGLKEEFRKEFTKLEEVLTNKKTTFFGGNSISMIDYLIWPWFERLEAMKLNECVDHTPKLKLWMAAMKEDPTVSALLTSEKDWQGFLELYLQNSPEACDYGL
PRMT1 inh conf: confirmation of human PRMT1 inhibitors; shares compounds with PRMT1 inh; recombinant His-PRMT1, activity-based probe fluorescence polarization; inhibition, % at 2.79 µM; actives 42% (n = 3,300); AID 687036;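 active = mean inhibition across replicates above the hit cutoff derived for the earlier primary screen, cut at about 22% in these data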
A number is an active result; – = inactive; · = no result given. This is a sample that favours compounds with a hit; in the whole collection about 2.5% have one here.

SMILES | PRMT1 inh | TDP2 inh | eLon inh | PAD4 FP inh | GSTO1 inh | PRMT1 inh conf
Clc1ccc(OCc2nn3c(C4CCCCC4)nnc3s2)cc1 | 27.1 | – | – | – | – | –
CCOC(=O)C1=C(C)N(c2ccc(OC)cc2)C(=O)/C1=C\c1cccs1 | – | – | – | – | – | ·
CCOC(=O)CC[C@@H]1CC[C@]2(CCCN(C(=O)C3CCCC3)C2)O1 | – | – | · | · | · | ·
Cc1ccc(S(=O)(=O)SC/C=C/CSS(=O)(=O)c2ccc(C)cc2)cc1 | 87 | – | – | · | · | 91
O=C1C=CC(=Nc2ccc3c(c2)C(=O)c2ccccc2-3)O1 | – | – | – | · | · | ·
Cc1cc(NC(=O)c2ccc3nc(C)sc3c2)no1 | 30.9 | – | – | – | – | –
Cc1ccc(N2C(=O)CS/C2=N\C(=S)Nc2ccccc2)cc1 | 28.2 | – | – | – | – | –
Cc1ccc(CNC(=O)CCS(=O)(=O)c2cc(Br)cc3c2N(C(=O)C2CC2)CC3)o1 | 48 | – | – | – | – | –
Clc1ccc2nc(-c3ccco3)c(Cc3ccsc3)n2c1 | 47 | – | – | · | · | 23
Cc1ccc(-c2csc(NS(=O)(=O)c3cccc(F)c3)n2)o1 | 54 | – | – | – | · | –
O=C1CC(N2CCOCC2)C(=O)N1Cc1ccc(N2CCCC2=O)cc1 (centres undefined) | – | – | – | – | – | ·
COc1cc(N=C2C(=O)N3c4c(cccc42)C(C)=CC3(C)C)cc(OC)c1 | – | – | – | – | – | ·
Cc1cc(Br)cn2c(Cc3cccc(F)c3)c(-c3ccco3)nc12 | 35 | – | · | · | · | 30
O=C(O)/C=C/C(=O)N1N=C(c2ccco2)CC1c1ccco1 (centres undefined) | 43.1 | – | – | – | – | –
COCCCN1C(=O)[C@H](CC(=O)N2CCN(C(=O)C3CC3)CC2)[C@]2(C(=O)OC)CCCCC=C12 | – | – | · | · | · | ·
O=C(NN1C(=O)c2ccccc2NC1c1ccc([N+](=O)[O-])o1)c1ccc([N+](=O)[O-])cc1 (centres undefined) | – | – | – | – | – | ·
O=C1CC(N2CCN(c3ccc(O)cc3)CC2)C(=O)N1c1ccc2c(c1)OCO2 (centres undefined) | 39.1 | – | – | – | – | –
O=C(O)CCc1ccc(-c2ccccc2)n1Cc1ccco1 | 33 | – | – | – | – | –
C=C1c2cccc(O)c2C(=O)C2C(=O)[C@]3(O)C(=O)C(C(N)=O)C(=O)[C@@H](N(C)C)[C@@H]3[C@@H](O)[C@H]12 (some centres undefined) | 62 | – | – | – | · | 22
O=C(OC12CCCN(C1)/C(=C/c1cccc(Cl)c1)C2)c1ccccc1 (centres undefined) | – | – | · | · | · | ·
CC1(C)CC(=O)C=C(Nc2ccc(Br)cc2F)C1 | – | – | – | – | – | ·
COc1ccc(OC)c(NC(=O)CSc2nnc(CNc3ccc(F)cc3)o2)c1 | – | – | – | – | – | ·
CCCCOc1ccc(C(=O)NCC(=O)NNC(=O)c2ccco2)cc1 | – | – | – | – | · | ·
NC(=O)CSCc1nc2ccccc2s1 | 27 | – | – | – | – | –
Cc1ccc(S(=O)(=O)N(C)CC(=O)N2CCN(C(=O)c3ccco3)CC2)cc1 | – | – | – | – | – | ·
SMILES | PRMT1 inh | TDP2 inh | eLon inh | PAD4 FP inh | GSTO1 inh | PRMT1 inh conf
Nc1c(C(=O)NCC2CCCO2)sc2nc3c(c(-c4ccco4)c12)CC/C3=C\c1ccco1 (centres undefined) | 36 | – | – | · | · | 47
CC(=NNC(=S)N1CC2CCC(CC2)C1)c1ccccn1 | 37 | – | – | · | · | –
Cc1ccc(OCCC(=O)OCC(=O)Nc2ccc3c(c2)OCCO3)cc1 | 32.1 | – | – | – | – | –
COc1cccc(/C=N/NC(=O)CC(C)O)c1OC/C=C/c1ccccc1 (centres undefined) | – | – | – | · | · | ·
CN1CCCC(OC(=O)c2ccc(S(=O)(=O)N(C)C)cc2)C1 (centres undefined) | 34 | – | – | – | – | –
CSC1=NC=C(C#N)C2=NC(c3ccc(Cl)cc3)NN12 (centres undefined) | · | · | – | · | · | ·
Cc1sc2ccccc2[n+]1CC(=O)O | 48 | – | – | – | – | 54
CCN(CC)C(=S)Nc1ccc(OC(F)F)cc1 | – | – | – | – | – | ·
O=C1CC(Sc2ncccn2)C(=O)N1c1ccccc1C(F)(F)F (centres undefined) | 51.1 | – | – | – | – | –
COc1ccc(NC(=O)CS(=O)(=O)c2cn(CC(=O)N3CCOCC3)c3ccccc23)cc1OC | 35 | – | – | – | – | 21
CCCOc1ccc(Cc2nn3c(=O)/c(=C/c4ccco4)sc3nc2=O)cc1 | 33.3 | – | – | – | – | –
C=CCN1CCc2nc(N)sc2CC1 | 61.1 | – | – | · | · | –
COCC(=O)N1CCC(C(=O)NCC2COc3ccccc3O2)CC1 (centres undefined) | – | – | · | · | · | ·
Cc1ccc(Cn2nnc3c2-c2ccccc2S(=O)(=O)N(C2CC2)C3)cc1 | – | – | · | · | · | ·
CCCCNC(=O)C[C@H]1C[C@@]2(C(=O)OC)C(=C[C@H](COCc3ccccc3)O[C@@H]2C)N(Cc2ccco2)C1=O | – | – | · | · | · | ·
COC(=O)COc1ccc(C2Nc3c(Cl)ccc(C(=O)O)c3C3C=CCC32)cc1 (centres undefined) | 69 | – | – | – | – | 29
CN(CCCN1CCOCC1)C(=O)c1cc(COc2ccc(F)cc2F)on1 | 29 | – | – | – | – | –
CCOc1ccc(N2C(=O)CNC2=S)cc1 | – | – | – | – | – | ·
Cc1ccc(C(=O)Nc2cccc(O)c2)cc1S(=O)(=O)N1CCCCCC1 | – | – | – | – | – | ·
CCOc1ccc(N(CC(=O)NCCSCc2ccco2)S(=O)(=O)c2ccc(C)cc2)cc1 | – | – | – | – | – | ·
c1cncc(CNc2ccc3c(c2)OCO3)c1 | 75 | – | – | – | – | –
N#CN1CCC(NS(=O)(=O)c2cccc(C(F)(F)F)c2)CC1 | – | – | · | · | · | ·
COc1cc(SC)ccc1C(=O)Nc1ccccn1 | – | – | – | – | – | ·
O=C1c2ccccc2C(=O)c2c1cccc2-n1nnc2ccccc21 | – | – | – | – | – | ·
Cc1ccc(N2C(=O)CC(n3ccnc3)C2=O)cc1C (centres undefined) | – | – | – | – | – | ·
SMILES | PRMT1 inh | TDP2 inh | eLon inh | PAD4 FP inh | GSTO1 inh | PRMT1 inh conf
Nc1cccc2c1C(=O)N(C(=O)c1ccco1)C2=O | – | – | – | – | – | ·
Cc1ccc2ccccc2[n+]1CCCS(=O)(=O)[O-] | – | – | – | – | – | ·
C=CCN1[C@H](C)COc2cc(N3CCCC3)ccc2S1(=O)=O | – | – | · | · | · | ·
Cc1cccc(NC(=S)NC(=O)/C=C/c2ccco2)c1 | 35 | – | – | – | – | –
CCCN1CCS(=O)(=O)N(Cc2cn(Cc3ccc(F)cc3)nn2)C(C(=O)OC)C1 (centres undefined) | – | – | · | · | · | ·
Nc1cccnc1Sc1cc(Cl)cc(Cl)c1 | 62 | – | – | – | – | –
COC(=O)C1CN(Cc2ccccc2)CCS(=O)(=O)N1Cc1cn(Cc2ccccc2)nn1 (centres undefined) | – | – | · | · | · | ·
CCN(CC)c1ccc2cc(-c3nnc(-c4ccccc4)o3)c(=O)oc2c1 | – | – | – | – | – | ·
